Measurements as given in ChEMBL document CHEMBL5674890, “Selective inhibition of CBP/p300 HAT by A-485 results in suppression of lipogenesis and hepatic gluconeogenesis” (Cell Death Dis, 2020).
Calls of active or inactive are those of the source. No cut-off for these calls is given here.

How the values were obtained:
Mus musculus [1] = experiment: Anti-obesity activity in C57BL/6 mouse supplemented with high fat diet assessed as decrease in body weight at 20 mg/kg/day, ip administered for 1 week; format: functional, organism-based; settings: time 1.0 weeks
Outline: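 Male C57BL/6 mice fed high-fat diet for 14 weeks from 5 weeks of age, then ip 20 mg·kg−1·day−1 for 7 days. Body weight, EchoMRI lean/fat mass, and random or 16 h-fasted blood glucose recorded, as the line states.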

Mus musculus [2] = experiment: Anti-obesity activity in C57BL/6 mouse supplemented with high fat diet assessed as decrease in hepatic G6Pc mRNA expression level at 20 mg/kg/day, ip administered for 1 week measured by RT-qPCR assay; format: functional, organism-based; settings: time 1.0 weeks
Outline: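 Hepatic G6Pc mRNA in male C57BL/6 mice fed HFD for 14 weeks, then ip 20 mg·kg−1·day−1 for 7 days. Liver RNA extracted with Trizol; SYBR Green RT-qPCR.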

Mus musculus [3] = experiment: Inhibition of lipogenesis in C57BL/6 mouse supplemented with high-fat diet assessed as decrease in ACC mRNA expression at 20 mg/kg/day, ip administered for 1 week measured by RT-qPCR assay; format: functional, organism-based; settings: time 1.0 weeks
Outline: (§1)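 Male C57BL/6 mice were fed high-fat diet for 14 weeks from 5 weeks of age, then injected ip with 20 mg·kg−1·day−1 for 7 days or given vehicle. Epididymal and inguinal WAT were weighed, examined by H&E, and analysed. Transcripts were measured by Trizol/SYBR Green RT-qPCR; proteins by western blot. n = 5–9; mean ± SEM.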

Mus musculus [4] = experiment: Inhibition of lipogenesis in C57BL/6 mouse supplemented with normal chow diet assessed as decrease in SCD1 mRNA expression at 20 mg/kg/day, ip administered for 1 week measured by RT-qPCR assay; format: functional, organism-based; settings: time 1.0 weeks
Outline: (§2)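 Eight-week-old male C57BL/6 mice on normal chow were given 20 mg·kg−1·day−1 ip daily for 7 days or vehicle. Epididymal WAT was collected. Lipogenic, adipogenic and fatty-acid-oxidation transcripts were quantified by Trizol extraction and SYBR Green RT-qPCR. FAS, ACC, PPARγ and C/EBPα protein were assessed by western blot. n = 5–9; mean ± SEM.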

Mus musculus [5] = experiment: Inhibition of lipogenesis in C57BL/6 mouse supplemented with normal chow diet assessed as decrease in ACC protein expression at 20 mg/kg/day, ip administered for 1 week measured by western blot analysis; format: functional, organism-based; settings: time 1.0 weeks; outline: as §2
Mus musculus [6] = experiment: Inhibition of lipogenesis in C57BL/6 mouse supplemented with normal chow diet assessed as effect on ACO mRNA expression at 20 mg/kg/day, ip administered for 1 week measured by RT-qPCR assay; format: functional, organism-based; settings: time 1.0 weeks; outline: as §2
Mus musculus [7] = experiment: Inhibition of lipogenesis in C57BL/6 mouse supplemented with normal chow diet assessed as decrease in FABP4 mRNA expression at 20 mg/kg/day, ip administered for 1 week measured measured by RT-qPCR assay; format: functional, organism-based; settings: time 1.0 weeks; outline: as §2
Mus musculus [8] = experiment: Inhibition of lipogenesis in C57BL/6 mouse supplemented with high-fat diet assessed as decrease in PPARgamma mRNA expression at 20 mg/kg/day, ip administered for 1 week measured measured by RT-qPCR assay; format: functional, organism-based; settings: time 1.0 weeks; outline: as §1
Mus musculus [9] = experiment: Inhibition of lipogenesis in C57BL/6 mouse supplemented with high-fat diet assessed as decrease in PPARgamma protein expression at 20 mg/kg/day, ip administered for 1 week measured measured by western blot analysis; format: functional, organism-based; settings: time 1.0 weeks; outline: as §1
Adipocyte [10] = experiment: Inhibition of lipogenesis in mouse adipocytes isolated stromal vascular cells assessed as decrease in DGAT2 mRNA expression measured after 24 hrs by RT-qPCR assay; format: functional, cell-based
Outline: (§3)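 Stromal vascular cells from inguinal WAT of C57BL/6 mice, grown in DMEM/F12 + 10% FBS at 37 °C, 10% CO2. At confluence, induced 48 h with 5 μg/ml insulin, 1 μM dexamethasone, 0.5 mM isobutylmethylxanthine, then 6 days in 5 μg/ml insulin; fully differentiated day 8. Mature adipocytes exposed to inhibitor 24 h. Total RNA by Trizol, SYBR Green RT-qPCR; protein by western blot.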

Adipocyte [11] = experiment: Inhibition of lipogenesis in mouse adipocytes isolated stromal vascular cells assessed as decrease in PPARgamma mRNA expression measured after 24 hrs by RT-qPCR assay; format: functional, cell-based; outline: as §3
Adipocyte [12] = experiment: Inhibition of lipogenesis in mouse adipocytes isolated stromal vascular cells assessed as decrease in C/EBPalpha mRNA expression measured after 24 hrs by RT-qPCR assay; format: functional, cell-based; outline: as §3
Mus musculus [13] = experiment: Inhibition of hepatic lipogenesis in C57BL/6 mouse supplemented with normal chow diet assessed as decrease in lipid droplet at 20 mg/kg/day, ip administered for 1 week measured by Oil red O staining method; format: functional, organism-based; settings: time 1.0 weeks
Outline: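 Eight-week-old male C57BL/6 mice on normal chow were dosed daily by ip injection at 20 mg·kg−1·day−1 for 7 days, with a vehicle group. Liver sections were stained with Oil red O to view lipid droplets.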

Hepatocyte [14] = experiment: Inhibition of lipogenesis in mouse primary hepatocytes assessed as increase in MCAD mRNA expression at 3 uM in presence of 100 nM insulin and 5 to 25 mM glucose measured after 18 hrs by RT-qPCR assay; format: functional, cell-based
Outline: (§4)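 Primary hepatocytes isolated from C57BL/6 mice by two-step perfusion. Cells incubated 18 h with 3 μM inhibitor, with 0 or 100 nM insulin and 5 or 25 mM glucose. Transcripts quantified by SYBR Green RT-qPCR after Trizol RNA extraction; proteins by western blot of lysates. Mean ± SEM.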

Hepatocyte [15] = experiment: Inhibition of lipogenesis in mouse primary hepatocytes assessed as increase in FGF21 mRNA expression at 3 uM in presence of 100 nM insulin and 5 to 25 mM glucose measured after 18 hrs by RT-qPCR assay; format: functional, cell-based; outline: as §4
HepG2 = experiment: Inhibition of glucogenesis in human HepG2 cells stimulated with 8-Br-cAMP at 3 uM assessed as effect on change in TORC2/CREB interaction measured by coimmunoprecipitation analysis; format: functional, cell-based
Outline: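 HepG2 cells treated with 3 μM compound. CREB association with CBP and TORC2 assessed by coimmunoprecipitation (antibody 2 h, protein A/G beads overnight at 4 °C) and western blot.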

[16] = target: CREB-binding protein/Histone acetyltransferase p300 (Homo sapiens) (UniProt Q09472+Q92793); experiment: Inhibition of CBP/p300 in human HEK293T cells expressing HA-FOXO1 stimulated with 100 uM 8-Br-cAMP assessed as decrease in FOXO1 abundance in nucleus at 3 uM measured after 24 hrs by immunofluorescence analysis; format: cell-based; settings: time 3.0 hrs, in the assay text read “3 hrs” for “24 hrs”
CREB-binding protein/Histone acetyltransferase p300 (Homo sapiens), sequence (Q09472 whole entry, looked up): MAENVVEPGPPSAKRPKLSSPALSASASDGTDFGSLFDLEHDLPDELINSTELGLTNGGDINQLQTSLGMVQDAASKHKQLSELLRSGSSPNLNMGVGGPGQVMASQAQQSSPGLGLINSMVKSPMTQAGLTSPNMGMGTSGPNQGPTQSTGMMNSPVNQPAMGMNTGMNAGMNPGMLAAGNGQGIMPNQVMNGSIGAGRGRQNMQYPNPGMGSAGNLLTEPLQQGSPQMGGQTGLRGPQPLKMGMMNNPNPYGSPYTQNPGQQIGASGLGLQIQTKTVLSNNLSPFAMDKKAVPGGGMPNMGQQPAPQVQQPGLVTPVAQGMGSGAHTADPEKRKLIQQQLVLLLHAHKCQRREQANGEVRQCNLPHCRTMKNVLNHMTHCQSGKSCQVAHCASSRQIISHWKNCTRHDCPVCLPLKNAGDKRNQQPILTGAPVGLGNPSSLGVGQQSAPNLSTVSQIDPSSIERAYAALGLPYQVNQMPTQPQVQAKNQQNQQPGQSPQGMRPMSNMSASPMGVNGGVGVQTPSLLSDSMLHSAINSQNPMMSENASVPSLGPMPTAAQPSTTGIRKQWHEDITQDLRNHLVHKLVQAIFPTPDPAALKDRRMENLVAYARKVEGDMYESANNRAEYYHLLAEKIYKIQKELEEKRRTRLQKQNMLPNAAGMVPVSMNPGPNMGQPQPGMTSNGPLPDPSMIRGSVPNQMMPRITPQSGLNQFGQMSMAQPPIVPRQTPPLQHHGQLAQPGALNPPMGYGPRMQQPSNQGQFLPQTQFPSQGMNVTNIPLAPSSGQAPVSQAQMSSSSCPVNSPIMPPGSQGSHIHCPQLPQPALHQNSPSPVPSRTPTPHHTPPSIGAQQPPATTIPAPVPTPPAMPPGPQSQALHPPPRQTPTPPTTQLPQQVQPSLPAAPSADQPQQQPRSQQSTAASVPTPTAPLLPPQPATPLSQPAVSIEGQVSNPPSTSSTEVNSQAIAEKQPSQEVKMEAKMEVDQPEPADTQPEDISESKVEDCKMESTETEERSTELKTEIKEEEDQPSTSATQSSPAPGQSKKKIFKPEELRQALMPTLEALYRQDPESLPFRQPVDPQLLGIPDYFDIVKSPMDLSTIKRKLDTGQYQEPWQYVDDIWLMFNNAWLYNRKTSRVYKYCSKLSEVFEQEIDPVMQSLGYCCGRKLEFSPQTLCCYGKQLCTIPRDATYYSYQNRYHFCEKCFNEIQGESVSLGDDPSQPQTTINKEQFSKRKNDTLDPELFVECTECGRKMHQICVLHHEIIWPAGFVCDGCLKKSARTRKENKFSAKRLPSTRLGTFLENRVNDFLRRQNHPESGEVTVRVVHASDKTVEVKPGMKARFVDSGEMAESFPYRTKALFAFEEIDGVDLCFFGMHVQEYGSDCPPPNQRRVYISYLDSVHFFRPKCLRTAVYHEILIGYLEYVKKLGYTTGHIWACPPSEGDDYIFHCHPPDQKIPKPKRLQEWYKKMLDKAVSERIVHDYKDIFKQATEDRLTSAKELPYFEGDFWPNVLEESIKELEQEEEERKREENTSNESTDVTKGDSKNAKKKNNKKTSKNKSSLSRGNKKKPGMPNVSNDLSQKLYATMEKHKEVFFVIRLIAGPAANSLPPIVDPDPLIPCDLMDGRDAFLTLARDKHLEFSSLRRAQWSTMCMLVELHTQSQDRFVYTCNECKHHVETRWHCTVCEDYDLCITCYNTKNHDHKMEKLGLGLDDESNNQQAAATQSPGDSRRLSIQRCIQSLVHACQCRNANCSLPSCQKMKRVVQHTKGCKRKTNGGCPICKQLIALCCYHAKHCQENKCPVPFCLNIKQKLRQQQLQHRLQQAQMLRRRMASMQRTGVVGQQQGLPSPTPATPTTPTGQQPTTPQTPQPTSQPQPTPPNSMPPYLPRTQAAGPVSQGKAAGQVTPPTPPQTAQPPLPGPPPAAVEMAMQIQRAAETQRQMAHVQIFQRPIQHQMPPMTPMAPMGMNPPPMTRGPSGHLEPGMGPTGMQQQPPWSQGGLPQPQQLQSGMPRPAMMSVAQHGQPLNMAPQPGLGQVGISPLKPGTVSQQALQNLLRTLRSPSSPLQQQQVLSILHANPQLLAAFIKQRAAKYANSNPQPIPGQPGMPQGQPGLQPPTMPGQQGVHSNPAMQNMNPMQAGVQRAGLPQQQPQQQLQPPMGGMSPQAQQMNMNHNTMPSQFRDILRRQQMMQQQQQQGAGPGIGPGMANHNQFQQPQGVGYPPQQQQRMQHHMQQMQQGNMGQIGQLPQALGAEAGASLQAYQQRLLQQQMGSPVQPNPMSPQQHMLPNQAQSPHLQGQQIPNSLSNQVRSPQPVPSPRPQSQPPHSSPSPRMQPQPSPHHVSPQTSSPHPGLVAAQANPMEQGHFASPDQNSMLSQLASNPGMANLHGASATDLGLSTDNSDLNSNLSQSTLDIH
CREB-binding protein/Histone acetyltransferase p300 (Homo sapiens), sequence (Q92793 whole entry, looked up): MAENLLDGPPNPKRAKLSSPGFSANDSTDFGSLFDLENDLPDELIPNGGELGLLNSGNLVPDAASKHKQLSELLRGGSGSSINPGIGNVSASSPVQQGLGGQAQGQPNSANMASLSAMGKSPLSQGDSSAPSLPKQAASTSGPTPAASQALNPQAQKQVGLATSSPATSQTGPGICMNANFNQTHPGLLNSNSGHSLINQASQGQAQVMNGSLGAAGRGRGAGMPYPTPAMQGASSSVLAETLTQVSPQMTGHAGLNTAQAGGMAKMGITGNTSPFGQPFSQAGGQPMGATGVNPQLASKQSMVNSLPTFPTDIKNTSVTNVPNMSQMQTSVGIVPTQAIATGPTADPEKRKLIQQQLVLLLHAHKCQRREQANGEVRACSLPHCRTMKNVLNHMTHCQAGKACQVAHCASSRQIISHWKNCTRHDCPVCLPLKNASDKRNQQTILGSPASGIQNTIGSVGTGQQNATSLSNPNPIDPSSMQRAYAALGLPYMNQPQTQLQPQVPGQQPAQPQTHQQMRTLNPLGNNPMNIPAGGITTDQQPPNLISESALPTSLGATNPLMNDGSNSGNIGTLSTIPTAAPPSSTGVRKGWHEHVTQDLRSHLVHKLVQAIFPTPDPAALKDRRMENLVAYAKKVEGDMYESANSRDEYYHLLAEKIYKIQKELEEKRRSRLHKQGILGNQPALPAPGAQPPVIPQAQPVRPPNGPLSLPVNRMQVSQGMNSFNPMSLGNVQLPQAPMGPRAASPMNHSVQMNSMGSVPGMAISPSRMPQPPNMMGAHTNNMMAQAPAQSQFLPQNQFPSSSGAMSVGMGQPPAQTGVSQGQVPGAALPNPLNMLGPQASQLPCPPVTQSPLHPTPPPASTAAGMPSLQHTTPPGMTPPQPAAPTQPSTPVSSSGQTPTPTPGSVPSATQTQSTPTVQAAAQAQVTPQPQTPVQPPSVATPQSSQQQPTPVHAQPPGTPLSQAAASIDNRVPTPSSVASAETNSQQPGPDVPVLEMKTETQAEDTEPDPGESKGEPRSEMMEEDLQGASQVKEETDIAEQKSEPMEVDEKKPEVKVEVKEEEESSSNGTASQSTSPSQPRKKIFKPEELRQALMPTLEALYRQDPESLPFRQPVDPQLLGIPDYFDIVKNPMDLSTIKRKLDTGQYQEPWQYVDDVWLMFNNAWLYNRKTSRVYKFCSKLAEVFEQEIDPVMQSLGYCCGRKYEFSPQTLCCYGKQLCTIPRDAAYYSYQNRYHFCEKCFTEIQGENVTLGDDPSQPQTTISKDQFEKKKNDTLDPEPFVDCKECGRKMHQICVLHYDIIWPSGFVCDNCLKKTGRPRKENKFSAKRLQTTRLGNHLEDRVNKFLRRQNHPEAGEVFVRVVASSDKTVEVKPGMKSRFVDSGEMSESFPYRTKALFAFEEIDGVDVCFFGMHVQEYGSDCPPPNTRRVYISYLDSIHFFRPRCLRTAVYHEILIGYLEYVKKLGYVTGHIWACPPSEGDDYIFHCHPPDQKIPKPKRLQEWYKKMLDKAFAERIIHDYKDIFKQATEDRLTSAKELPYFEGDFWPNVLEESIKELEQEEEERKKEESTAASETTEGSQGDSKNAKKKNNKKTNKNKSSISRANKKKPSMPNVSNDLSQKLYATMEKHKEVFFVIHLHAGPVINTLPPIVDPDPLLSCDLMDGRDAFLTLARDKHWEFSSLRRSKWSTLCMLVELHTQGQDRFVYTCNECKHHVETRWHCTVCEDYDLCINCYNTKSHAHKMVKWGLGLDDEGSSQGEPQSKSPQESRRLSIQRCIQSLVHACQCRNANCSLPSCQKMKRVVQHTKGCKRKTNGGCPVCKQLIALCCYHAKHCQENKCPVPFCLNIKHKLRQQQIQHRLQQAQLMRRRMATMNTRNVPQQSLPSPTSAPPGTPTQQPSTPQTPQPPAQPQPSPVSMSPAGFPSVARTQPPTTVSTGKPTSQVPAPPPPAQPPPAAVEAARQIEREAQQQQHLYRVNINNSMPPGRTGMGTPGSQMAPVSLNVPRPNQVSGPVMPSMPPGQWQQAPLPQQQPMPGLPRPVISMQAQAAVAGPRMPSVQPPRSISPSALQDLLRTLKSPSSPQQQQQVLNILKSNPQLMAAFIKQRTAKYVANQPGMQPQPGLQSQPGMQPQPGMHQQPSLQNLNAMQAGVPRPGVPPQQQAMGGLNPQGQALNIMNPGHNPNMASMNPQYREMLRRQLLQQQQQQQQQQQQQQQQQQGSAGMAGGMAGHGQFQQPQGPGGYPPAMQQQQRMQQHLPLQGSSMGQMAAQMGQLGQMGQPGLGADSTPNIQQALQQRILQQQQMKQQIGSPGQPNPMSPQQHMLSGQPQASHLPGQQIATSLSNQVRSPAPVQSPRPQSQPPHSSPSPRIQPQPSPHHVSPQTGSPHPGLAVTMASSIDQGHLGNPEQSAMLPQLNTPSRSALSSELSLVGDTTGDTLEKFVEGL
Outline: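 HEK293T cells transfected with HA-FOXO1 plasmid for 24 h, then treated 3 h with 3 μM compound and 100 μM 8-Br-cAMP. Staining steps: fixed in 10% formalin, permeabilized 0.1% Triton X100, blocked 5% BSA, anti-HA (1:200) overnight at 4 °C, FITC secondary, DAPI. Localization imaged by fluorescence microscopy.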

Hepatocyte [17] = experiment: Inhibition of glucogenesis in mouse primary hepatocytes stimulated with 100 uM 8-Br-cAMP assessed as decrease in PEPCK mRNA expression at 3 uM measured after 8 hrs by RT-qPCR assay
Hepatocyte [18] = experiment: Inhibition of glucogenesis in mouse primary hepatocytes stimulated with 100 uM 8-Br-cAMP assessed as decrease in PEPCK protein expression at 3 uM in presence of cAMP measured after 16 hrs by western blot

## CNC(=O)Nc1ccc2c(c1)CCS21OC(=O)N(CC(=O)N(Cc2ccc(F)cc2)[C@@H](C)C(F)(F)F)C1=O (some centres undefined)
Mus musculus [1]
  Activity: Active
Mus musculus [2]
  Activity: Active
Mus musculus [3]
  inhibition: Active
Mus musculus [4]
  inhibition: Active
Mus musculus [5]
  inhibition: Active
Mus musculus [6]
  inhibition: inactive
Mus musculus [7]
  inhibition: Active
Mus musculus [8]
  inhibition: Active
Mus musculus [9]
  inhibition: Active
Adipocyte [10]
  inhibition: Active
Adipocyte [11]
  inhibition: Active
Adipocyte [12]
  inhibition: Active
Mus musculus [13]
  inhibition: Active
Hepatocyte [14]
  inhibition: Active
Hepatocyte [15]
  inhibition: Active
HepG2
  inhibition: inactive
[16]
  inhibition: Active
Hepatocyte [17]
  inhibition: Active
Hepatocyte [18]
  inhibition: Active
